One block for each molecule: values may come before it. Active and inactive are the calls of the source. The calls are words filed in the database; no cut-off is given here. *1 amine or outer side, *2 acyl side, *3 side chain or, on linkers, in order; H or OH if unused. Where a SMILES comes first, the peptide text is derived from it. [ ]: non-standard residue; d: D form. X1 = O=C(Cn1cc([C@H](Cc2ccccc2)N[*:1])nn1)[*:2]
Experiments:
[1] = target: KiSS-1 receptor (Homo sapiens, UniProt Q969F8); assay: Agonist activity at human wild-type KISS1R expressed in HEK293 cells assessed as induction of intracellular Ca2+ mobilization after 30 mins by Fluo4 NW Ca2+ assay; type: functional, cell-based
How it was run: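 HEK293 stably expressing HA-tagged wild-type human KISS1R, plated 40 000 cells/well 48 h prior. Loaded with Fluo4 NW dye 30 min at 37 °C plus 30 min at rt. Basal read 5× at 7 s intervals, compound added (final 1 pM–1 μM), Ca2+ followed 7 min. Mean basal subtracted, AUC plotted against concentration, sigmoid fit gives EC50. Nontransfected HEK293 served as control.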

[2] = Stability in Ile-de-France ewe serum assessed as intact compound level at 50 uM incubated for 6 hrs by HPLC method; type: ADME, cell-free, Ovis aries; details: female, sheep, read-out: Stability
How it was run: (§1)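 Ile-de-France ewe serum, stored at −20 °C and preheated 30 min at 39 °C. Peptide at 50 μM final, with L-phenylalaninol internal calibrator, incubated at 39 °C. Proteins precipitated with MeCN and spun; supernatant run on RP-HPLC (2–52% MeCN/0.1% TFA over 5 min, UV 214 nm, plus MS). Intact peak given as % of t = 0 area; five independent experiments.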

[3] = Drug metabolism in Ile-de-France ewe serum treated with 50 uM Ac-Tyr-Asn-Trp-Asn-Ser-Phe-azaGly-Leu-Arg-Tyr-NH2 assessed as retention time incubated for 6 hrs by LC-MS method; type: ADME, cell-free, Ovis aries; details: sheep
[4] = tested on: Ovis aries; assay: Increase in maximal amplitude of plasma LH level in anoestrus Ile-de-France ewe at 5 nmol, iv by radioimmunoassay (reference value: 0.6 +/- 0.5 ng/ml); type: functional
How it was run: (§2)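 Intact acyclic anoestrous Ile-de-France ewes (3–5 y, 55–70 kg), jugular catheter placed the day before. Single iv bolus of 1–15 nmol/ewe. Basal LH taken every 10 min for 30 min, then every 10 min for 2 h, every 20 min for 4 h, then hourly. Plasma LH by RIA (1051-CY-LH standard, sensitivity 0.1 ng/mL). Peak, duration and AUC derived; mean ± SEM, N = 4–6.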

[5] = tested on: Ovis aries; assay: Increase in total plasma LH level in anoestrus Ile-de-France ewe at 5 nmol, iv by radioimmunoassay; type: functional, organism-based; how it was run: as §2
[6] = tested on: Ovis aries; assay: Increase in duration of increase of plasma LH level in anoestrus Ile-de-France ewe at 5 nmol, iv by radioimmunoassay; type: functional; how it was run: as §2
[7] = target: Neuropeptide FF receptor 1 (Homo sapiens, UniProt Q9GZQ6); assay: Agonist activity at human NPFF1R expressed in CHO cells assessed as effect on forskolin-induced cAMP accumulation after 15 mins by luminescence based assay; type: functional, cell-based
How it was run: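 CHO cells stably expressing hNPFF1R (Gαi-coupled), transfected with GloSensor; seeded 30 000 cells/well 24 h before, PBS-washed twice, loaded with GloSensor cAMP reagent 2 h. Compound added, luminescence read 15 min, then 300 nM forskolin + 0.25 mM IBMX added and read a further 120 min. Signal AUC plotted against concentration, sigmoid fit for EC50.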

[8] = species on record: Homo sapiens; assay: Selectivity index, ratio of EC50 for human NPFF1R to EC50 for human wild-type KISS1R
[9] = Stability in Ile-de-France ewe serum assessed as intact compound level at 50 uM incubated for 1 hr by HPLC method; type: ADME, cell-free, Ovis aries; details: sheep, BLD = below limit of detection; how it was run: as §1

Sequence of KiSS-1 receptor (Q969F8 whole entry): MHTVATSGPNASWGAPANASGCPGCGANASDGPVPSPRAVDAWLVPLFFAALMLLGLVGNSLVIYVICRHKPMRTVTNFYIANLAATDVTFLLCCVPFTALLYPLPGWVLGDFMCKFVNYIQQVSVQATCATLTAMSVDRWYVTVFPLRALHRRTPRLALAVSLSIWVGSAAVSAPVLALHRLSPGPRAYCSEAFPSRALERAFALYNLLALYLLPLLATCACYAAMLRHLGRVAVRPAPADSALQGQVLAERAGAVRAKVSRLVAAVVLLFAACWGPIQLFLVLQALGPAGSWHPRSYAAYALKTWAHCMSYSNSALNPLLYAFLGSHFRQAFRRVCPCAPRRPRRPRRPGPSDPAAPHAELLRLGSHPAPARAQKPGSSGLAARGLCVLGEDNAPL
Sequence of Neuropeptide FF receptor 1 (Q9GZQ6 whole entry): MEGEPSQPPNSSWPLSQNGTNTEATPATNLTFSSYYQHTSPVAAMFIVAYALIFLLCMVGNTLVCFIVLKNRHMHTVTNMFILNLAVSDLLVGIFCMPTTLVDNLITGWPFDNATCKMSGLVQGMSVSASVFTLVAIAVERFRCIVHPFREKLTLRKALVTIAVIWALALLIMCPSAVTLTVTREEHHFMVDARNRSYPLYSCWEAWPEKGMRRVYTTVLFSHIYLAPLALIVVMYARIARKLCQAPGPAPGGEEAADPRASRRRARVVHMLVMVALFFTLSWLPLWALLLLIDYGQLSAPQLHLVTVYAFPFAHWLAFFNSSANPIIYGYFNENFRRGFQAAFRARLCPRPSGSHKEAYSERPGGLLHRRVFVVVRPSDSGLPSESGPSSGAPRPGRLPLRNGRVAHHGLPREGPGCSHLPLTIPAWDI

Molecule: CC(=O)N[C@@H](Cc1ccc(O)cc1)C(=O)N[C@@H](CC(N)=O)C(=O)N[C@@H](Cc1c[nH]c2ccccc12)C(=O)N[C@@H](CC(N)=O)C(=O)N[C@@H](CO)C(=O)N[C@@H](Cc1ccccc1)c1cn(CC(=O)N[C@@H](CC(C)C)C(=O)N[C@@H](CCCNC(=N)N)C(=O)N[C@@H](Cc2ccc(O)cc2)C(N)=O)nn1 (Ac-YNWNS[X1]LRY-NH2)
EC50 [1]: 0.6 nM
remaining at 6 h, 50 µM [2]: 61.4%

Molecule: Ac-YK(Ac)WNSFGLRY-NH2
EC50 [1]: 0.1 nM

Molecule: Ac-YNWNK(Ac)FGLRY-NH2
EC50 [1]: 7.2 nM

Molecule: Ac-YNWNSFGLRY-NH2
EC50 [1]: 0.07 nM
remaining at 6 h, 50 µM [2]: 2.6%
Activity [4]: 3.9 ng/mL
Activity [5]: Active
Activity [6]: Active
EC50 [7]: > 5000 nM
Ratio EC50 [8]: > 10000

Now from value to molecule, other results behind:

Retention_time [3]: 7.57 min
Molecule: CC(C)C[C@H](N)C(=O)N[C@@H](CCCNC(=N)N)C(=O)N[C@@H](Cc1ccc(O)cc1)C(N)=O (H-Leu-Arg-Tyr-NH2)

EC50 [1]: 0.9 nM
Molecule: Ac-K(Ac)NWNSFGLRY-NH2

EC50 [1]: 0.08 nM
Molecule: Ac-YNK(Ac)NSFGLRY-NH2

EC50 [1]: 13.9 nM
Molecule: Ac-YNWK(Ac)SFGLRY-NH2

Retention_time [3]: 9.51 min
Molecule: Ac-YNWNSF-OH

EC50 [1]: 2.5 nM
Stability [9]: BLD
Molecule: H-YNWNSFGLRY-NH2
Activity [4]: 3.3 ng/mL

From ChEMBL document CHEMBL3421632, “Rational design of triazololipopeptides analogs of kisspeptin inducing a long-lasting increase of gonadotropins” (J Med Chem, 2015)
